Measured values reported in ChEMBL document CHEMBL1212853, “New chloro,fluorobenzylindole derivatives as integrase strand-transfer inhibitors (INSTIs) and their mode of action” (Bioorg Med Chem, 2010).

Columns and labels:
[1] = test system: Human immunodeficiency virus 1; test: Antiviral activity against HIV1 infected in human MT4 cells assessed as inhibition of virus-induced cytopathic effect; format: functional, organism-based; settings: Human immunodeficiency virus 1, MT4
How it was run: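 MT-4/MTT assay: MT-4 cells were infected with 100–300 CCID50 of an HIV-1 IIIB stock, titrated on MT-4 cells, in the presence of fivefold serial compound dilutions. Cell protection from virus-induced cytopathic effect was read spectrophotometrically as MTT reduction to formazan by viable cells. EC50 is the concentration giving 50% protection. Averages ± SD.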

MT4 = test: Cytotoxicity against human MT4 cells by MTT assay; format: cell-based
How it was run: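 Run in parallel with the antiviral MT-4/MTT assay, using fivefold serial compound dilutions. Viability was read spectrophotometrically as MTT reduction to formazan by mitochondrial dehydrogenase. CC50 is the concentration reducing MT-4 viability by 50%. Averages ± SD.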

[2] = Selectivity index, ratio of CC50 for human MT4 cells to EC50 for HIV1 cells; format: toxicity, cell-based; settings: read-out: Selectivity Index
How it was run: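 MT-4/MTT assay in human MT-4 lymphocytes. Cells were infected with 100–300 CCID50 of HIV-1 strain IIIB, titrated on MT-4 cells, in the presence of fivefold serial compound dilutions. Viability was read spectrophotometrically as MTT reduced to formazan. EC50 is 50% protection against virus-induced cytopathic effect; CC50 was determined in parallel. SI is calculated as CC50/EC50.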

[3] = target: T1, Human immunodeficiency virus type 1 integrase (Human immunodeficiency virus 1, UniProt Q7ZJM1)
T1 sequence (Q7ZJM1 whole entry): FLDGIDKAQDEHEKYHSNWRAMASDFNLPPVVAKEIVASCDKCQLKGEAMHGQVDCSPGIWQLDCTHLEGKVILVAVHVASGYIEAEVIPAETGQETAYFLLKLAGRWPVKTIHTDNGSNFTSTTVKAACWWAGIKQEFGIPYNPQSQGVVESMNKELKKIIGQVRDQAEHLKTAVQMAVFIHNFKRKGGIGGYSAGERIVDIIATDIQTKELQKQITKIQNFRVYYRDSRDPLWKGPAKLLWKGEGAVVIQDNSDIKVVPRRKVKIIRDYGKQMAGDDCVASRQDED

[4] = target: T1, Human immunodeficiency virus type 1 integrase; remark: listed apart in the source

Structure (SMILES): COc1cccc2c1c(C(=O)/C=C(\O)C(=O)O)cn2Cc1cccc(Cl)c1
- EC50 [1]: 0.64 µM
- EC50 (MT4): 30.2 µM
- selectivity ratio [2]: 47
- IC50 [3]: 0.13 µM
- IC50 [4]: 0.03 µM

Structure (SMILES): COc1cccc2c1c(C(=O)/C=C(\O)C(=O)O)cn2Cc1ccc(Cl)cc1
- EC50 [1]: 20.6 µM
- EC50 (MT4): 33.5 µM
- selectivity ratio [2]: 2
- IC50 [3]: 1.02 µM
- IC50 [4]: 0.59 µM

Structure (SMILES): COc1cccc2c1c(C(=O)/C=C(\O)C(=O)O)cn2Cc1cccc(F)c1Cl
- EC50 [1]: 0.36 µM
- EC50 (MT4): 6.5 µM
- selectivity ratio [2]: 18
- IC50 [3]: 5.24 µM
- IC50 [4]: 12.7 µM

Structure (SMILES): COc1cccc2c1c(C(=O)/C=C(\O)C(=O)O)cn2Cc1ccc(F)cc1Cl
- EC50 [1]: 4.3 µM
- EC50 (MT4): 47.2 µM
- selectivity ratio [2]: 11
- IC50 [3]: 0.54 µM
- IC50 [4]: 0.06 µM

Structure (SMILES): COc1cccc2c1c(C(=O)/C=C(\O)C(=O)O)cn2Cc1cc(F)ccc1Cl
- EC50 [1]: 3.3 µM
- EC50 (MT4): 26.3 µM
- selectivity ratio [2]: 8
- IC50 [3]: 0.42 µM
- IC50 [4]: 0.27 µM

Structure (SMILES): COc1cccc2c1c(C(=O)/C=C(\O)C(=O)O)cn2Cc1c(F)cccc1Cl
- EC50 [1]: 0.56 µM
- EC50 (MT4): 62 µM
- selectivity ratio [2]: 111
- IC50 [3]: 0.53 µM
- IC50 [4]: 0.13 µM

Structure (SMILES): COc1cccc2c1c(C(=O)/C=C(\O)C(=O)O)cn2Cc1cccc(Cl)c1F
- EC50 [1]: 0.43 µM
- EC50 (MT4): 15 µM
- selectivity ratio [2]: 35
- IC50 [3]: 0.74 µM
- IC50 [4]: 0.03 µM

Structure (SMILES): COc1cccc2c1c(C(=O)/C=C(\O)C(=O)O)cn2Cc1ccc(F)c(Cl)c1
- EC50 [1]: 0.43 µM
- EC50 (MT4): 31.7 µM
- selectivity ratio [2]: 74
- IC50 [3]: 0.04 µM
- IC50 [4]: 0.12 µM

Structure (SMILES): COc1cccc2c1c(C(=O)/C=C(\O)C(=O)O)cn2Cc1cc(F)cc(Cl)c1
- EC50 [1]: 0.52 µM
- EC50 (MT4): 32.1 µM
- selectivity ratio [2]: 62
- IC50 [3]: 0.24 µM
- IC50 [4]: 0.25 µM

Structure (SMILES): COc1cccc2c1c(C(=O)/C=C(\O)C(=O)O)cn2Cc1cc(Cl)ccc1F
- EC50 [1]: 4.17 µM
- EC50 (MT4): 10.8 µM
- selectivity ratio [2]: 3
- IC50 [3]: 0.32 µM
- IC50 [4]: 0.09 µM

Structure (SMILES): COc1cccc2c1c(C(=O)/C=C(\O)C(=O)O)cn2Cc1ccc(Cl)cc1F
- EC50 [1]: > 22.5 µM
- EC50 (MT4): 23 µM
- selectivity ratio [2]: < 1
- IC50 [3]: 2.53 µM
- IC50 [4]: 5.52 µM

Structure (SMILES): COc1cccc2c1c(C(=O)/C=C(\O)C(=O)O)cn2Cc1ccc(Cl)c(F)c1
- EC50 [1]: > 23.3 µM
- EC50 (MT4): 23.3 µM
- selectivity ratio [2]: < 1
- IC50 [3]: 3.33 µM
- IC50 [4]: 4.58 µM

Structure (SMILES): CCOC(=O)/C(O)=C/C(=O)c1cn(Cc2ccccc2Cl)c2cccc(OC)c12
- EC50 [1]: 2.51 µM
- EC50 (MT4): 34.5 µM
- selectivity ratio [2]: 14
- IC50 [3]: 13.1 µM
- IC50 [4]: 0.73 µM

Structure (SMILES): CCOC(=O)/C(O)=C/C(=O)c1cn(Cc2cccc(Cl)c2)c2cccc(OC)c12
- EC50 [1]: 3.25 µM
- EC50 (MT4): 52.9 µM
- selectivity ratio [2]: 17
- IC50 [3]: 4.78 µM
- IC50 [4]: 2.89 µM

Structure (SMILES): CCOC(=O)/C(O)=C/C(=O)c1cn(Cc2ccc(Cl)cc2)c2cccc(OC)c12
- EC50 [1]: 41.3 µM
- EC50 (MT4): 41.3 µM
- selectivity ratio [2]: 1
- IC50 [3]: 5.78 µM
- IC50 [4]: 8.26 µM

Structure (SMILES): CCOC(=O)/C(O)=C/C(=O)c1cn(Cc2cccc(F)c2Cl)c2cccc(OC)c12
- EC50 [1]: 2.52 µM
- EC50 (MT4): 18.5 µM
- selectivity ratio [2]: 7
- IC50 [3]: 1.39 µM
- IC50 [4]: 9.2 µM

Structure (SMILES): CCOC(=O)/C(O)=C/C(=O)c1cn(Cc2ccc(F)cc2Cl)c2cccc(OC)c12
- EC50 [1]: 4.06 µM
- EC50 (MT4): 51.4 µM
- selectivity ratio [2]: 13
- IC50 [3]: 1.74 µM
- IC50 [4]: 2.56 µM

Structure (SMILES): CCOC(=O)/C(O)=C/C(=O)c1cn(Cc2cc(F)ccc2Cl)c2cccc(OC)c12
- EC50 [1]: 16.4 µM
- EC50 (MT4): 39.6 µM
- selectivity ratio [2]: 3
- IC50 [3]: 2.7 µM
- IC50 [4]: 2.94 µM

Structure (SMILES): CCOC(=O)/C(O)=C/C(=O)c1cn(Cc2c(F)cccc2Cl)c2cccc(OC)c12
- EC50 [1]: 4.66 µM
- EC50 (MT4): 25.4 µM
- selectivity ratio [2]: 5
- IC50 [3]: 2.86 µM
- IC50 [4]: 1.2 µM

Structure (SMILES): CCOC(=O)/C(O)=C/C(=O)c1cn(Cc2cccc(Cl)c2F)c2cccc(OC)c12
- EC50 [1]: 2.31 µM
- EC50 (MT4): 46.9 µM
- selectivity ratio [2]: 20
- IC50 [3]: 1.37 µM
- IC50 [4]: 0.74 µM

Structure (SMILES): CCOC(=O)/C(O)=C/C(=O)c1cn(Cc2ccc(F)c(Cl)c2)c2cccc(OC)c12
- EC50 [1]: 1.87 µM
- EC50 (MT4): 49.3 µM
- selectivity ratio [2]: 26
- IC50 [3]: 0.36 µM
- IC50 [4]: 0.07 µM

Structure (SMILES): CCOC(=O)/C(O)=C/C(=O)c1cn(Cc2cc(F)cc(Cl)c2)c2cccc(OC)c12
- EC50 [1]: 4.27 µM
- EC50 (MT4): 58.2 µM
- selectivity ratio [2]: 14
- IC50 [3]: 1.3 µM
- IC50 [4]: 3.17 µM

Structure (SMILES): CCOC(=O)/C(O)=C/C(=O)c1cn(Cc2cc(Cl)ccc2F)c2cccc(OC)c12
- EC50 [1]: 18.1 µM
- EC50 (MT4): 18.1 µM
- selectivity ratio [2]: 1
- IC50 [3]: 1.61 µM
- IC50 [4]: 0.89 µM

Structure (SMILES): CCOC(=O)/C(O)=C/C(=O)c1cn(Cc2ccc(Cl)cc2F)c2cccc(OC)c12
- EC50 [1]: > 17 µM
- EC50 (MT4): 17 µM
- selectivity ratio [2]: < 1
- IC50 [3]: 1.15 µM
- IC50 [4]: 3.32 µM

Structure (SMILES): CCOC(=O)/C(O)=C/C(=O)c1cn(Cc2ccc(Cl)c(F)c2)c2cccc(OC)c12
- EC50 [1]: > 63.7 µM
- EC50 (MT4): 63.7 µM
- selectivity ratio [2]: < 1
- IC50 [3]: 5.05 µM
- IC50 [4]: 20.4 µM

Structure (SMILES): COc1cccc2c1c(C(=O)/C=C(\O)C(=O)O)cn2Cc1ccccc1Cl
- EC50 [1]: 0.42 µM
- EC50 (MT4): 27 µM
- selectivity ratio [2]: 64
- IC50 [3]: 0.71 µM
- IC50 [4]: 0.52 µM

Structure (SMILES): COc1cc2c(cc1Cc1cccc(Cl)c1F)c(=O)c(C(=O)O)cn2[C@H](CO)C(C)C
- EC50 (MT4): 2.12 µM

Structure (SMILES): Cc1nnc(C(=O)NC(C)(C)c2nc(C(=O)NCc3ccc(F)cc3)c(O)c(=O)n2C)o1
- EC50 (MT4): > 18 µM

Structure (SMILES): COc1cccc2c1c(C(=O)/C=C(\O)C(=O)O)cn2Cc1ccc(F)cc1
- EC50 (MT4): 41.1 µM
- selectivity ratio [2]: 70
